Assay [1] has as its system Platelet. In words: Inhibition of adenosine diphosphate-induced platelet aggregation in rabbit platelet rich plasma by Born's turbidimetric method. Type of assay: functional. Conditions: Oryctolagus cuniculus. Summed up: (§1)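 Rabbit carotid blood in 3.8% sodium citrate (9:1); PRP by 500g spin for 10 min, PPP by a further 3000g spin for 10 min. PRP was preincubated in duplicate for 5 min at 37 °C with vehicle or agent (0.1, 0.2, 0.4, 0.8, 1.6 mM). Aggregation was triggered by ADP (10 μM final) or AA (1 mM), and maximal light transmission was read within 5 min, within 3 h of collection. Inhibition % = 100 × (1 − treated/control); IC50 was calculated.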

In assay [2] the test system is Platelet. The assay is described as follows: Inhibition of arachidonic acid-induced platelet aggregation in rabbit platelet rich plasma by Born's turbidimetric method. In kind it is functional. The settings on record: Oryctolagus cuniculus. In outline:
as §1

For another assay, the system named is Plasma. In words: Anticoagulant activity in rabbit plasma assessed as length of activated partial thromboplastin time. In kind it is functional, cell-free. The settings on record: Oryctolagus cuniculus.
Assay [3] has as its system Platelet. In words: Inhibition of adenosine diphosphate-induced platelet aggregation in rabbit platelet rich plasma at 0.1 mM by Born's turbidimetric method. Type of assay: functional. The settings on record: Oryctolagus cuniculus. Summed up: as §1
Assay [4] has as its system Rattus norvegicus. The assay is described as follows: Antithrombotic activity in Sprague-Dawley rat arteriovenous shunt model assessed as reduction of thrombus wet weight at 80 mg/kg, po qd for 5 consecutive days. Also on record: scale not given: the % may be the effect or the level left. In kind it is functional. Summed up:
(§2)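 Male SD rats were dosed by gavage in saline daily for 5 days (n = 12/group). An A-V shunt linked the right carotid artery to the left jugular vein: a saline-filled 14 cm polyethylene tube holding 6 cm of four braided silk threads. After 15 min of flow, the threads were weighed wet, then dried 6 h at room temperature and reweighed, less the pre-experiment thread weight.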

Assay [5] relates to Rattus norvegicus. In words: Antithrombotic activity in Sprague-Dawley rat arteriovenous shunt model assessed as reduction of thrombus dry weight at 80 mg/kg, po qd for 5 consecutive days. In kind it is functional. Also on record: scale not given: the % may be the effect or the level left. Summed up: as §2
Assay [6] concerns Platelet. The assay is described as follows: Inhibition of arachidonic acid-induced platelet aggregation in rabbit platelet rich plasma at 0.1 mM by Born's turbidimetric method. In kind it is functional. The settings on record: Oryctolagus cuniculus. In outline:
as §1

pIC50: −log10 of the molar value. The source made the active and inactive calls. The rule behind the calls is not given here. Bounds are passed on as bounds.

With `CCC1SC(=O)c2ccccc21` (racemic), the pIC50 in the assay on Platelet [1] and in the assay on Platelet [2] was below 3.00 each time.

As for `CCCCCCC1SC(=O)c2ccccc21` (racemic), the pIC50 with Platelet [1] is 3.10; with Platelet [2], 3.08.

Turning to `CC(=O)Oc1ccccc1C(=O)O` [ASPIRIN], the pIC50 was 3.06 in the assay on Platelet [1] and 3.82 in the assay with Platelet [2]. Moreover, the outcome with Plasma was inactive. Moreover, the inhibition at 100 µM in the assay with Platelet [3] was determined as 10.8%; in the assay with Platelet [6] it was 37.2%. Also, the figures for the Activity in the assay with Rattus norvegicus [4] and with Rattus norvegicus [5] were 33.45% and 34.19%, respectively.

As to `CCCC1SC(=O)c2ccccc21` (racemic), the pIC50 was below 3.00 with Platelet [1] and 3.40 in the assay with Platelet [2].

As for `CCCCC1SC(=O)c2ccccc21` (racemic), the pIC50 in the assay on Platelet [1] is below 3.00; with Platelet [2] it was 3.46.

`O=C1SC(Cc2ccccc2)c2ccccc21` (racemic): the pIC50 in the assay with Platelet [1] and with Platelet [2] was below 3.00 in each case.

These data come from ChEMBL document CHEMBL2163221, “Discovery of a potential anti-ischemic stroke agent: 3-pentylbenzo[c]thiophen-1(3H)-one” (J Med Chem, 2012).
